Mdm2 MdmX PPI: human Mdm2/MdmX binding inhibition. SaOS-2 split-luciferase Mdm2/MdmX complementation, luminescence. inhibition, % at 8 µM. actives 3% (n = 330,000). AID 485346;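 active = inhibition of at least 50% at 8 µM in the primary screen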
Calb FLC: C. albicans growth modulation with fluconazole. C. albicans CaCi-2 (fluconazole-resistant clinical isolate) + fluconazole, Alamar Blue growth, 48 h. growth inhibition, % (no concentration beside the values). actives 0.57% (n = 300,000). AID 1979;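 active = growth inhibition above about 58% in most replicates, limit read from the data, passing the limit was not always enough; inconclusive = exactly half the replicates above a set limit; inactive = most replicates below a set limit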;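 note: all wells also contain fluconazole at 8 µg/ml as a sub-toxic cotreatment; 0% = median of DMSO wells and 100% = median of geldanamycin control wells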
SKKanGAS inh: inhibitors of SKKanGAS S. pyogenes growth in kanamycin (SK-promoter or general growth effect); BacTiter-Glo, 6 h; inhibition, % at 7.5 µM; actives 1.3% (n = 300,000);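 active = mean replicate score, as percent of positive control median, at least 50; inconclusive = mean below 50 but one replicate at or above 50; inactive = mean and every replicate below 50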;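 note: strain carries kanamycin resistance gene driven by streptokinase promoter and grows in 40 µg/ml kanamycin; loss of luminescence reflects streptokinase promoter inhibition or plain growth inhibition; 0% = median of DMSO wells and 100% = positive control at its reference dose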
Beta cell apopt: beta cell apoptosis inhibition. AID 435005. protection from apoptosis, % (test concentration not listed). actives 0.8% (n = 300,000). INS-1E cytokine-induced death, ATP luminescence, 48 h; percent of positive-control rescue, neutral wells zero;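 active = Every replicate reaches about 75%, or at least half do and their mean reaches it too, limit read from the data; inconclusive = At least half of replicates reach the limit but their mean does not; inactive = Under half of replicates reach the limit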;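 note: 0% = cytokine-treated negative control wells and 100% = positive control rescue; higher means more ATP so stronger rescue from cytokine killing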
CSC inhib: blocks cancer stem cells; actives 1.1% (n = 300,000); AID 2717; inhibition, % at 7.5 µM; cancer stem cell-like cells viability, luminescence; in the data active = inhibition above about 75%; inconclusive = no clear call, values can overlap the other calls; tested in HMLE shEcad cells
T cruzi repl: T. cruzi replication inhibition; actives 1.4% (n = 300,000); inhibition, % (no concentration beside the values); AID 1885; T. cruzi beta-gal in NIH3T3, luminescence, 90 h;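 active = mean inhibition across valid replicates above about 55%, limit read from the data; inconclusive = mean below that limit but half or more replicates reach it; inactive = mean below it, under half of replicates reach it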;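 note: signal also drops with host cell toxicity which is not excluded here; 0% = plate median of DMSO wells and 100% = zero luminescence signal; higher percent means less beta-gal luminescence so fewer parasites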
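Assay system: NIH/3T3 fibroblasts plus reporter T. cruzi. Amount: NIH/3T3 cells, 5,000 per well. Buffer or medium: DMEM, 2% fetal bovine serum. Doses: compound pinned at 50 nL/well, DMSO. Schedule: ≥90 h infection period, 3 h prior cell attachment. Signal: luminescent β-galactosidase signal after 60 min lysis. Read-out: parasite load inhibition, %.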
* marks the source's active call; other numbers are inactive results; u = inconclusive; x = not tested or not shown; + = active, no number. Only some compounds are listed: those with a hit (about 5.7% of all), similar ones and a draw of the others.

SMILES	Mdm2 MdmX PPI	Calb FLC	SKKanGAS inh	Beta cell apopt	CSC inhib	T cruzi repl
O=C(N/N=C/c1c[nH]c2ccccc12)c1cc(-c2ccc(-c3ccccc3)cc2)n[nH]1	44	3	92*	19	-9	33
O=[N+]([O-])c1nn(-c2ccccc2)n(O)c1=NC1CCN(Cc2ccccc2)CC1	-3	57	2	60	17	77*
CC1(C)C[C@@H]2C[C@@](C)(CN2C(=O)c2cc(COc3cccc(C(F)(F)F)c3)on2)C1	10	5	28	104*	96*	33
Cc1cccc(NC(=O)CSc2nc3ccccc3nc2N2CC(C)OC(C)C2)c1 (stereo not given)	24	8	21	4	7	18
CCCOc1ccc(C(=O)NNC(=S)NC(=O)c2ccccc2[N+](=O)[O-])cc1	12	-2	78*	4	10	-6
CCOC(=O)c1sc(N2C(=O)C(O)=C(C(=O)c3ccco3)C2c2cccc(Cl)c2)nc1C (stereo not given)	-8	71	63*	2	-6	-7
Cc1ccc(Cn2cc(/C=N/NC(=O)Cc3nnc(NC(=O)c4ccc(C)cc4)s3)c3ccccc32)cc1	17	4	58*	11	-2	-9
CN(C(=O)CN1C(=O)c2cccc(N)c2C1=O)C1CCCCC1	-37	x	x	0	-2	x
O=S(=O)(NC(=NCc1ccccc1)c1ccccc1)c1ccc(Br)cc1	26	8	52*	x	-9	-2
COCCCn1c(=N)c(C(=O)NCc2ccc3c(c2)OCO3)cc2c(=O)n3ccccc3nc21	-11	-12	4	0	-7	32
CSc1cccc(NC(=O)CCc2ccccc2)c1	12	-5	-7	x	0	-12
Cc1ccc(Nc2nnc(SCC(=O)NC3CC3)s2)cc1	-22	x	x	-4	x	x
O=C(NCc1ccncc1)C(=O)Nc1nc(C23CC4CC(CC(C4)C2)C3)cs1	22	14	6	2	-5	-1
COC(=O)c1ccc(OC)c(CN2CCCN(Cc3ccc(F)cc3)S2(=O)=O)c1	7	4	3	1	22	57*
COc1ccc(Br)c(C(=O)OCC(=O)NC2CCCCCC2)c1	4	x	x	2	-12	x
O=C(Nc1ccccc1)Nc1ccccc1NS(=O)(=O)c1cccs1	2	-6	-4	-3	3	-13
CC(C)(C)c1ccc(C(=O)NC(=S)NNC(=O)COc2ccccc2)cc1	12	101*	91*	0	23	-18
C=CC[C@H](CC(=O)N(CCO)Cc1ccccc1)C(=O)N[C@H](COC(=O)[C@@H](CC=C)Cc1ccc(F)cc1)C(C)(C)C	22	x	x	0	x	x
Cc1nn(C)c(Cl)c1CN1CCCC(CCC(=O)NCc2ccccc2F)C1 (stereo not given)	3	-26	1	1	-7	60*
C#CCOCCOCCOCCNc1nc(N2CCN(C(=O)CCCCCCCCCCNC(=O)[C@H](CO)n3cc(CCCCCN)nn3)CC2)nc(N2CCN(C(=O)CCCCCCCCCCNC(=O)[C@H](CCCN=C(N)N)n3cc(C[C@@H](C)CC)nn3)CC2)n1	10	x	x	89*	12	x
O=S1(=O)N=C(Nc2ccc(O)cc2)c2ccccc21	4	4	1	x	-13	-8
Cc1cc(/C=C2\SC(=S)NC2=O)c(C)n1-c1ccc(O)cc1	20	15	100*	6	17	-1
Cc1ccc(O)c(Nc2ncnc3ccc([N+](=O)[O-])cc23)c1	42	3	-1	-6	25	15
Cc1cc(O)ccc1NC(=S)NC(=O)c1cncc(Br)c1	32	87*	74*	6	22	-33
O=C(c1ccncc1)N1N=C(c2ccc(Br)cc2)CC1c1ccccc1O (stereo not given)	43	4	5	3	17	17
SMILES	Mdm2 MdmX PPI	Calb FLC	SKKanGAS inh	Beta cell apopt	CSC inhib	T cruzi repl
COc1ccc(C(=O)NNC(=O)OC(C)(C)C)cc1	-53	2	-3	-5	15	-4
O=C(COc1ccc(Cl)cc1Cl)N/N=C/c1ccc[nH]1	-3	8	-1	-8	79*	-13
Cc1cccc(NCc2ccccc2O)n1	20	7	8	-6	0	1
Clc1ccc2c(c1)C(c1cccs1)=NNC(c1cccnc1)=N2	-10	90*	-10	-1	-4	5
CCCCN(C)S(=O)(=O)c1ccc(C(=O)N(CCN(C)C)c2nc3ccc(C)cc3s2)cc1	-6	-12	-5	-7	-9	65*
COc1ccc(CC(=O)Nc2cc3oc4ccccc4c3cc2OC)cc1	-166	-22	-13	7	52	32
CC(=O)/C(=N\Nc1ccccc1)Sc1cccc2cccnc12	-10	-4	0	-2	-4	-1
C/C(=N\NC(=O)c1ccoc1C)c1ccccc1	-61	7	-4	-1	21	-2
O=C(c1ccc(CSc2ccccc2)cc1)N1CCN(c2ccccc2)CC1	-30	-5	7	1	+	-7
O=C(N/N=C\c1ccc([N+](=O)[O-])o1)c1cncc(Br)c1	6	-2	5	x	3	58*
Cc1onc(-c2cccc(Cl)c2Cl)c1C(=O)O/N=C(\N)c1ccc([N+](=O)[O-])o1	48	-3	9	15	16	78*
COc1ccc(NC(=O)CN(C)CC(=O)N2CCCCCC2)cc1	-12	x	x	x	x	x
Oc1cccc(/C=C/c2ccc3cccc(O)c3n2)c1	-91	-1	57*	16	87*	-22
CC1=C(CO)C(=O)OC([C@@H](C)C2CC[C@H]3C4C[C@H]5O[C@]56[C@@H](O)C=CC(=O)[C@]6(C)C4CC[C@]23C)C1 (stereo not given in full)	x	23	2	109*	99*	43
O=[N+]([O-])c1ccc(O)c(C=Nc2ccc3c(c2)OCO3)c1	-4	7	8	12	-19	-1
O=C(Nc1cccc(Cl)c1N1CCCC1)c1ccc(Br)o1	-4	4	70*	-4	30	26
CC1CCCCN1CC(O)COCc1ccccc1 (stereo not given)	x	7	-3	0	-1	-8
Cc1ccc(S(=O)(=O)c2c(C)nn(C(C)(C)C)c2OC(=O)c2cccs2)cc1	42	11	4	-11	84*	2
COc1cccc(/C=N/NC(=S)Nc2cccc(C(=O)O)c2)c1O	13	x	x	10	35	19
COc1ccc(N(CC(=O)NCCSCc2ccco2)S(=O)(=O)c2ccccc2)cc1Cl	8	6	32	4	12	17
COc1ccc(C(=O)N2CCCC(Nc3ccc(F)cc3)C2)c(OC)c1 (stereo not given)	26	12	6	x	-11	-13
CC(=O)Nc1ccc(S(=O)(=O)N2CCC3(CC2)OCCO3)cc1	-4	-14	6	2	4	-21
CCC(=O)NC(=S)NNC(=O)c1ccc(OC)cc1	-25	-6	10	x	20	-13
Cc1c(C(=O)N(C)C)sc2nc(-c3ccccn3)[nH]c(=O)c12	16	-5	0	1	14	-16
CC1(NC(=O)c2ccccc2)CCN(CCCc2ccccc2)C1=O (stereo not given)	-6	x	x	13	-4	x
